Sampled rows, rich in hits. Any-hit rate of the full collection: about 1.9%.
FAS-TE inh = blocks the thioesterase domain of human fatty acid synthase. P49327. recombinant FAS-TE, OMFH fluorogenic substrate, fluorescence endpoint. inhibition, % at 15 µM. 0.67% of 360,000 active. AID 602261;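 active = compounds whose normalised, plate-corrected inhibition of enzyme fluorescence in the single-dose primary screen is 50% or more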
SUMO1-SIM PPI = alters human SUMO1 binding to SIM partners; inhibition, % at 20 µM; P63165; AID 602429; 0.33% of 360,000 active; SUMO1 binding to a labelled peptide, TR-FRET, 1 h; in the data active = inhibition above about 37%
Target sequence (P63165 whole entry, looked up): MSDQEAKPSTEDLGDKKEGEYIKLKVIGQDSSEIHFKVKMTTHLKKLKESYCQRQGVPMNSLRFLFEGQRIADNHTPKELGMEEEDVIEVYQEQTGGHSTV
STEP inh = inhibitors of human striatal-enriched phosphatase STEP. recombinant STEP, OMFP fluorogenic substrate, fluorescence. inhibition, % at 20 µM. 0.25% of 360,000 active. AID 588621;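 active = inhibition at 20 µM, scaled per plate between control wells, above about 37%, limit read from the data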
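Test system: STEP tyrosine phosphatase / Reagent: OMFP at 25 µM / Doses: 20 µM, 1% DMSO / Read-out: percent inhibition scaled to no-enzyme and uninhibited-enzyme controls, plate-pattern corrected / Detection: FITC-channel fluorescence of OMFP product / Medium: Bis-Tris buffer pH 6.0, 2.5 mM DTT, 0.005% Tween 20 / Schedule: 20 min at room temperature, dark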
LMPTP inh = LMPTP (human) inhibition; recombinant LMPTP-A, OMFP fluorogenic substrate, fluorescence intensity; P24666; 0.22% of 360,000 active; inhibition, % at 20 µM; AID 651560;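 active = compounds that cut the enzyme signal by at least half of the control window in the single-dose screen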
Target sequence (P24666 whole entry, looked up): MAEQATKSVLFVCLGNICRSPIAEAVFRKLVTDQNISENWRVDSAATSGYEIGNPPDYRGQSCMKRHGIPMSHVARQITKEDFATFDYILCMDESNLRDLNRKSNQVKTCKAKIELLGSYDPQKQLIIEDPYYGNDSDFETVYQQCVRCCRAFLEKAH
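material = LMPTP-A | quantity = 0.625 nM enzyme | reagent = OMFP substrate, 400 µM final | buffer or medium = Bis-Tris pH 6.0, DTT, detergent | detection = endpoint fluorescence intensity from OMFP dephosphorylation | dosing = single 20 µM dose | read-out basis = % inhibition relative to no-enzyme and uninhibited control wells | control set = no-enzyme and uninhibited controls | timing = 50 min at room temperature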
Scp1 inh = blocks human Scp-1 phosphatase activity. Recombinant Scp1, phosphopeptide, malachite green phosphate absorbance. inhibition, % at 20 µM. 0.88% of 340,000 active. AID 493091;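 active = inhibition above about 50% at 20 µM, limit read from the data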
Target sequence (Q9GZU7 76-261 limits assumed): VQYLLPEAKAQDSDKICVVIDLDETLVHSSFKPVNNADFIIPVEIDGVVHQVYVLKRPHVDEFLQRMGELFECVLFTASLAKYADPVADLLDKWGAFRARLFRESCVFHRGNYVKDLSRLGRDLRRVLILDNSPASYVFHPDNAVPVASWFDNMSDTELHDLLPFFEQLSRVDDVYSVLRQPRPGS
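System: truncated SCP-1 phosphatase (76-261aa); medium: Tris acetate buffer pH 5.5 with MgCl2 and Tween-20; incubation: 45 min room-temperature reaction, 5 min colour, 30 min stabiliser; compound: single 20 µM dose, 1% DMSO; reagent: Phosphorylated 17-residue peptide substrate; read-out: % inhibition at 20 µM; technique: colorimetric free-phosphate detection, absorbance 630 nm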
Scp-1 conf = Scp-1 (human) inhibition, single-dose confirmed. shares compounds with Scp1 inh. recombinant SCP-1 catalytic domain, phosphate release, malachite green absorbance. inhibition, % at 20 µM. 61% of 2,500 active. AID 540281
MG interference = counter-screen for Scp-1 inhibitors: colorimetric interference; 2,500 tested, under 10 active; apparent inhibition (interference), % at 20 µM; shares compounds with Scp1 inh; Colorimetric interference counterscreen, malachite green absorbance 630 nm;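 also: compounds added after enzyme reaction finished so only phosphate colour detection is probed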
Scp-1 Tm shift = validation of human Scp-1 inhibitors by thermal shift binding; shares compounds with Scp1 inh; Recombinant SCP1, Sypro Orange thermal shift Tm; thermal shift relative to vanadate control, % at 40 µM; 25% of 1,500 active; AID 540329;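 active = substances whose mean melting-temperature shift, as a percentage of the reference inhibitor's shift, reaches about 5.3%, limit read from the data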
Of the large screens only hits and unclear results are named; the others gave an inactive call (follow-up assays come after a bar, where shown).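 The calls were made as follows, unless noted: active = inhibition of at least 30% at 20 µM; inactive = the rest.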

CN(C)c1ccc(-c2nc3ccccn3c2/N=C/c2ccc(Br)cc2)cc1	STEP inh 41.9
O=C1Nc2ccccc2SC(c2ccccc2)C1O (configuration not stated)	Scp1 inh 74 | Scp-1 conf 64 | MG interference inactive | Scp-1 Tm shift 6.6
CCCc1cc(SCC(=O)Nc2c(C)n(C)n(-c3ccccc3)c2=O)n2c(nc3ccccc32)c1C#N	Scp1 inh 97.7 (no result: FAS-TE inh, SUMO1-SIM PPI, STEP inh, LMPTP inh) | Scp-1 conf 84.4 | MG interference inactive | Scp-1 Tm shift inactive
Cc1ccc(OCc2nc3ccccc3n2C(C(=O)NC(C)(C)C)c2ccncc2)cc1 (configuration not stated)	none (no result: FAS-TE inh, STEP inh, Scp1 inh)
Cc1cc(=O)oc2cc(OCC(=O)N3c4ccccc4NC(=O)C3(C)C)ccc12	Scp1 inh 61.6 | Scp-1 conf 42.1 | MG interference inactive | Scp-1 Tm shift inactive
O=C(O)COc1ccccc1C(Nc1cccnc1)c1cc(Cl)c2cccnc2c1O (configuration not stated)	none
COc1ccc(Cl)cc1NC(=O)NCCN1CCNC1=O	none | Scp-1 conf inactive | MG interference inactive
CC1(c2nnnn2-c2ccc3c(c2)OCCO3)CCC(=O)N1CCCn1ccnc1 (configuration not stated)	none (no result: STEP inh, Scp1 inh)
O=C(Cc1cccs1)Nc1ccc(S(=O)(=O)N2CCCC2)cc1	Scp1 inh 59 | Scp-1 conf 75 | MG interference inactive | Scp-1 Tm shift 6.1
OC(COCC1COc2ccccc2O1)CN1CCN(c2ccccc2)CC1 (configuration not stated)	none
O=C(COC(=O)c1ccc(F)c(S(=O)(=O)N2CCOCC2)c1)NC1CC1	none
Cc1ccc(S(=O)(=O)N(C)c2ccc(C(=O)NCc3cccnc3)cc2)cc1	Scp1 inh 79.1 | Scp-1 conf inactive | MG interference inactive
COc1cc(/C=C(\C#N)C(=O)NC(C)C)ccc1OCc1ccc(C(=O)O)cc1	none
CC1(C(=O)Nc2ccc3c(c2)OCCO3)CN(S(C)(=O)=O)CC(=O)N1CCCn1ccnc1 (configuration not stated)	none (no result: FAS-TE inh, STEP inh, Scp1 inh)
OC(c1cccnc1)c1nc(-c2cccc(F)c2)cs1 (configuration not stated)	none (no result: Scp1 inh)
COc1ccc(NS(=O)(=O)c2cccc(C(=O)NN=Cc3ccc(OC)c(O)c3)c2)cc1	none
Cc1ccc(-n2ncc3c(=O)[nH]c(SCC(=O)N4CCCC4)nc32)cc1C	none
CCOC(=O)Cc1csc(SCC(=O)Nc2sc3c(c2C(N)=O)CCC3)n1	Scp1 inh 83.0 | Scp-1 conf 68.5 | MG interference inactive | Scp-1 Tm shift 6.6
O=C(CCNC(=O)c1ccc(Br)cc1)NC1CCCCCC1	none
O=C(O)CCCCCn1c(O)c(C=C2N=c3ccccc3=N2)sc1=S	Scp1 inh 74.3 | Scp-1 conf 90.5 | MG interference inactive | Scp-1 Tm shift 10.1
COc1ccc(C(C)(O)c2nc(-c3cccc(C(C)C)c3)cs2)cc1 (configuration not stated)	none (no result: Scp1 inh)
CCCn1c(N2CCN(CC(=O)c3c[nH]c4ccccc34)CC2)nc2c1c(=O)[nH]c(=O)n2C	Scp1 inh 99.1 | Scp-1 conf inactive | MG interference inactive
Cc1ccc(NC(=O)C2CCCN2C(=O)c2cccs2)c(C)c1 (configuration not stated)	none
COc1ccc(S(=O)(=O)N2CCN(C(=O)C3COc4ccccc4O3)CC2)cc1 (configuration not stated)	LMPTP inh 56, Scp1 inh 64
CCOC(=O)C1=C(C)NC(SC)=NC1c1ccc(OC)cc1 (configuration not stated)	none
O=S1(=O)N[C@@H](Cc2ccccc2)COc2cc(N3CC[C@H](O)C3)ccc21	none (no result: STEP inh, Scp1 inh)
Cc1ccc2c(=O)cc(C(=O)NCCc3ccc(S(N)(=O)=O)cc3)oc2c1	Scp1 inh 94.9 | Scp-1 conf 69.5 | MG interference inactive | Scp-1 Tm shift inactive
O=C(O)c1ccc(COc2ccccc2/C=C2\NC(=O)N(Cc3ccc(F)cc3)C2=O)cc1	Scp1 inh 63 | Scp-1 conf 66 | MG interference inactive | Scp-1 Tm shift inactive
Cc1ccc(S(=O)(=O)N2[C@@H](CCO)OC[C@H]2C(C)C)cc1	none (no result: FAS-TE inh, STEP inh, Scp1 inh)
Clc1ccc(C2=NCCN2)cc1	none
COc1cccc(-c2cccc3c2NC(=O)C3(C)Cc2cccc(F)c2)c1 (configuration not stated)	none (no result: Scp1 inh)
O=C(Nc1ccc2c(c1)OCCO2)C1CCCN1S(=O)(=O)c1cccc2cccnc12 (configuration not stated)	Scp1 inh 57 | Scp-1 conf inactive | MG interference inactive
COc1cc2sc3ccc(C#Cc4ccccn4)cc3c(=O)c2cc1OC	Scp1 inh 50.4 | Scp-1 conf inactive | MG interference inactive
Cc1ccc(-n2nc3c(N4CCC(C(=O)NCCc5ccccc5C)CC4)nnc(C)c3c2C)cc1	none
N=c1c(S(=O)(=O)c2ccccc2)cc2c(=O)n3ccccc3nc2n1C1CCCCC1	none
O=C(O)C1Cc2ccccc2CN1C(=O)COc1ccc(Br)cc1 (configuration not stated)	Scp1 inh 53.1 | Scp-1 conf 55.0 | MG interference inactive | Scp-1 Tm shift inactive
CN(C(=O)c1ccc(Br)o1)C1(C)CCS(=O)(=O)C1 (configuration not stated)	none
CCCCNC(=O)C1(C)CCCCN1Cc1ccc2ccccc2c1 (configuration not stated)	none (no result: Scp1 inh)
Cc1noc(C)c1COc1ccc(C(=O)OCC(=O)N2c3ccccc3NC(=O)C2(C)C)cc1	Scp1 inh 69.0 | Scp-1 conf 45.9 | MG interference inactive | Scp-1 Tm shift inactive
CCC(CO)Oc1cc(NC(=O)c2ccc(OC)cc2)c2ncn(C(C)C)c2c1 (configuration not stated)	none
O=C(CN1C(=O)N/C(=C\c2ccccc2OCc2ccc(C(=O)O)cc2)C1=O)Nc1ccc(F)cc1	Scp1 inh 70 | Scp-1 conf 65 | MG interference inactive | Scp-1 Tm shift inactive
CC1Oc2ccc(C#N)cc2N(Cc2ccccc2OC(F)(F)F)C1=O (configuration not stated)	none (no result: Scp1 inh)
O=C(O)Cc1ccc(N=Nc2c(O)c(C(=O)O)cc3ccccc23)cc1	Scp1 inh 50.3 | Scp-1 conf 72.6 | MG interference inactive | Scp-1 Tm shift 27.9
Cc1nnc(NC(=O)COc2ccc3c(C)cc(=O)oc3c2)s1	Scp1 inh 70.8 | Scp-1 conf 65.1 | MG interference inactive | Scp-1 Tm shift inactive
CCCCOc1ccc(CNC(=O)NS(=O)(=O)c2ccc(OCC(C)C)cc2)cc1	Scp1 inh 52.3 | Scp-1 conf 39.0 | MG interference inactive | Scp-1 Tm shift inactive
CCOC(=O)c1cc(-c2ccc(OC)cc2)nn1-c1ccccc1C(=O)O	SUMO1-SIM PPI 69.3, Scp1 inh 61.4 | Scp-1 conf 42.1 | MG interference inactive | Scp-1 Tm shift inactive

Bioassay records: PubChem, Sanford-Burnham Center for Chemical Genomics
